Measured values gathered from unrelated publications.
Each line is one published result; the experiments were not run side by side. pIC50: −log10 of the molar value.
Organism: Plasmodium falciparum
Effect on: parasite growth

SMILES	technique	strain	time	notes	endpoint	result
CCN(CC)CCCC(C)Nc1ccnc2cc(Cl)ccc12 (stereo not drawn)		D6	72 h	blood stage	IC50	0.01 µg/mL
CCN(CC)CCCC(C)Nc1ccnc2cc(Cl)ccc12 (stereo not drawn)	LDH				pIC50	6.69
Cc1ccc(-c2ccccc2C(=O)Nc2c(C)cccc2C(=O)O)cc1		NF54	48 h	blood stage	pIC50	< 5.00
C=CCCCCCCCCCCCC(O)CC(O)CO (stereo not drawn)		D6		blood stage	IC50	29.7 µg/mL
COC1=CC(c2cccn2C)=NC1=Cc1ccc(CCCCCCCCCC(C)O)[nH]1 (stereo not drawn)		D6		blood stage	pIC50	5.63
O[C@@H](c1cc(C(F)(F)F)nc2c(C(F)(F)F)cccc12)[C@H]1CCCCN1	SYBR Green			blood stage	pIC50	7.77
Fc1ccc(-c2nc3c(N4CCCN(CC5CC5)CC4)nccc3[nH]2)cc1F		NF54		blood stage	pIC50	7.70
COc1ccccc1-c1ccccc1C(=O)Nc1c(C)cccc1C(=O)O	resazurin	NF54	48 h	gametocyte	pIC50	< 5.00
C[C@@]12CCC[C@]3(C)C4=CC(=O)OCC4=C[C@@H](OC1=O)C23 (stereo partly drawn)		W2	72 h	drug-resistant strain, blood stage	IC50	0.2 µg/mL
COc1cc(NC(C)CCCNC(=O)c2cccc(C(=O)NCCCC(C)Nc3cc(OC)cc4cccnc34)n2)c2ncccc2c1.Cl (stereo not drawn)		D6		blood stage	IC50	2.2 µg/mL
Clc1ccc2c(c1)nc(NCCN1CCOCC1)n2Cc1ccccc1		NF54		blood stage	pIC50	5.07
Oc1cccc(C(Nc2nccs2)c2ccc3cccnc3c2O)c1 (stereo not drawn)	SYBR Green			blood stage	pIC50	5.92
Clc1ccc2c(c1)nc(NCCNCc1ccncc1)n2Cc1ccccc1		NF54		blood stage	pIC50	5.64
O=C(Nc1cc(F)ccc1C(=O)O)c1ccc(-c2ccccc2)cc1		NF54	48 h	blood stage	pIC50	< 5.00
CCCCCCCCCCCCCC(O)CC(O)CO (stereo not drawn)		D6		blood stage	IC50	28.2 µg/mL
C/C=C/C=C/C=C/c1c(O)cc(CC=C(C)C)c(O)c1C=O		D6	72 h	blood stage	IC50	1.8 µg/mL
C[C@@H]1CC[C@H]2[C@@H](C)C(=O)O[C@@H]3O[C@@]4(C)CC[C@@H]1[C@]32OO4		W2		drug-resistant strain, blood stage	pIC50	7.82
Cc1onc(-c2ccccc2)c1-c1ccc(S(N)(=O)=O)cc1	SYBR Green			blood stage	pIC50	< 4.00
c1ccc(Cn2c(N3CCNCC3)nc3cc(-c4ccncc4)ccc32)cc1		NF54		blood stage	pIC50	5.78
CCOc1ccc(-c2nc(CNCCc3ccc(F)cc3)cs2)cc1	SYBR Green			blood stage	pIC50	4.77
CS(=O)(=O)c1ccc2c(c1)nc(C1CCNCC1)n2Cc1ccccc1		NF54		blood stage	pIC50	< 5.00
NC(N)=Nc1ccc(-c2ccc(-c3ccc(N=C(N)N)c(Cl)c3)o2)cc1Cl	SYBR Green			blood stage	pIC50	6.60
CCN(CC)CCCC(C)Nc1ccnc2cc(Cl)ccc12 (stereo not drawn)		NF54		blood stage	pIC50	8.38
CN1CCN(C2CCN(c3nccc4[nH]c(-c5cc(F)cc(F)c5)nc34)CC2)CC1		NF54		blood stage	pIC50	> 7.00
